Measurements published in ChEMBL document CHEMBL1122839, “Synthesis and antidiarrheal activity of N-(aminoiminomethyl)-1H-pyrrole-1-acetamides related to guanfacine” (1985).
Calls of active or inactive are those of the source. The calls are words filed in the database; no cut-off is given here.

What was measured:
Rattus norvegicus [1] = assay: Percent inhibition of caster oil induced diarrhea in rats at a dose of 30 mg/kg peroral administration after 6 hours; NS=Not significant; format: functional, organism-based; parameters: dose 30 mg/kg
Rattus norvegicus [2] = assay: Percent inhibition of caster oil induced diarrhea in rats at a dose of 30 mg/kg peroral administration after 2 hours; NS=Not significant; format: functional, organism-based; parameters: dose 30 mg/kg
Rattus norvegicus [3] = assay: Cardiovascular activity in normotensive rats after oral administration of 30 mg/kg after 2 hr; format: functional
In short: (§1)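 Female normotensive rats with left carotid artery cannulae placed under anaesthesia. The next day they received the test substance orally in 0.5% hydroxymethylcellulose/0.9% saline (10 mL/kg), or vehicle alone. Systolic blood pressure was measured from the cannula, and heart rate from the pressure-triggered tachometer, predose and at 1, 2, 4 and 6 h. Values are means; significance was judged against predose values.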

Rattus norvegicus [4] = assay: Percent inhibition of caster oil induced diarrhea in rats at a dose of 3 mg/kg peroral administration after 2 hours; format: functional; conditions: route oral
Rattus norvegicus [5] = assay: Percent inhibition of caster oil induced diarrhea in rats at a dose of 30 mg/kg peroral administration after 6 hours; format: functional; conditions: for inhibition in vivo at 30 mg/kg: Rattus norvegicus, 6 h
Rattus norvegicus [6] = assay: Cardiovascular activity in normotensive rats after oral administration of 30 mg/kg after 4 hr; format: functional; in short: as §1
Rattus norvegicus [7] = assay: Cardiovascular activity in normotensive rats after oral administration of 30 mg/kg after 1 hr; format: functional
In short: (§2)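 Female normotensive rats with left carotid artery cannulae implanted under anaesthesia; dosed orally the next day in 0.5% hydroxymethylcellulose/0.9% saline (10 mL/kg) or vehicle alone. Systolic blood pressure taken by pressure transducer before dosing and at 1, 2, 4, 6 h; heart rate from tachometer triggered by pressure signal. Mean values; significance versus predose.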

Rattus norvegicus [8] = assay: Percent inhibition of caster oil induced diarrhea in rats at a dose of 10 mg/kg peroral administration after 2 hours; format: functional; conditions: route oral
Rattus norvegicus [9] = assay: Percent inhibition of caster oil induced diarrhea in rats at a dose of 10 mg/kg peroral administration after 6 hours; format: functional; conditions: for Inhibition: 10 mg/kg; for inhibition in vivo at 10 mg/kg: Rattus norvegicus, 6 h
Rattus norvegicus [10] = assay: The compound was tested for cardiovascular activity in normotensive rats after oral administration of 30 mg/kg after 1 hr; format: functional, Heart; in short: as §1
Rattus norvegicus [11] = assay: Percent inhibition of caster oil induced diarrhea in rats at a dose of 30 mg/kg peroral administration after 2 hours; format: functional; conditions: route oral
Rattus norvegicus [12] = assay: Percent inhibition of caster oil induced diarrhea in rats at a dose of 1 mg/kg peroral administration after 2 hours; format: functional; conditions: route oral
Rattus norvegicus [13] = assay: Cardiovascular activity in normotensive rats after oral administration of 30 mg/kg after 6 hr; format: functional; in short: as §1
Rattus norvegicus [14] = assay: Percent inhibition of caster oil induced diarrhea in rats at a dose of 3 mg/kg peroral administration after 6 hours; NS=Not significant; format: functional, organism-based; parameters: dose 3 mg/kg
Rattus norvegicus [15] = assay: Percent inhibition of caster oil induced diarrhea in rats at a dose of 1 mg/kg peroral administration after 6 hours; NS=Not significant; format: functional, organism-based; parameters: dose 1 mg/kg
Rattus norvegicus [16] = assay: Percent inhibition of caster oil induced diarrhea in rats at a dose of 1 mg/kg peroral administration after 2 hours; NS=Not significant; format: functional, organism-based; parameters: dose 1 mg/kg
Rattus norvegicus [17] = assay: Percent inhibition of caster oil induced diarrhea in rats at a dose of 3 mg/kg peroral administration after 6 hr; NS=Not significant; format: functional, organism-based; parameters: dose 3 mg/kg
Rattus norvegicus [18] = assay: Percent inhibition of caster oil induced diarrhea in rats at a dose of 1 mg/kg peroral administration after 6 hr; NS=Not significant; format: functional, organism-based; parameters: dose 1 mg/kg
Rattus norvegicus [19] = assay: Percent inhibition of caster oil induced diarrhea in rats at a dose of 1 mg/kg peroral administration after 2 hr; format: functional; conditions: route oral
Rattus norvegicus [20] = assay: Percent inhibition of caster oil induced diarrhea in rats at a dose of 1 mg/kg peroral administration after 6 hr; format: functional; conditions: route oral
Rattus norvegicus [21] = assay: Percent inhibition of caster oil induced diarrhea in rats after 6 hours at 1 mg/kg of dose after peroral administration; NS=Not significant; format: functional, organism-based; parameters: dose 1 mg/kg
Rattus norvegicus [22] = assay: Percent inhibition of caster oil induced diarrhea in rats after 2 hours at 3 mg/kg of dose after peroral administration; format: functional; conditions: route oral
Rattus norvegicus [23] = assay: Percent inhibition of caster oil induced diarrhea in rats after 2 hours at 1 mg/kg of dose after peroral administration; NS=Not significant; format: functional, organism-based; parameters: dose 1 mg/kg
Rattus norvegicus [24] = assay: Percent inhibition of caster oil induced diarrhea in rats after 6 hours at 3 mg/kg of dose after peroral administration; NS=Not significant; format: functional, organism-based; parameters: dose 3 mg/kg
Rattus norvegicus [25] = assay: Percent inhibition of caster oil induced diarrhea in rats at a dose of 3 mg/kg peroral administration after 6 hr; format: functional; conditions: route oral
In short: (§3)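 Male rats housed singly on wide-mesh grids, food-deprived overnight, water free; groups of six dosed orally in 0.3% hydroxymethylcellulose/0.9% saline (10 mL/kg) or vehicle. Castor oil 1 mL orally 1 h later. Feces collected on preweighed papers and weighed at 2 and 6 h after castor oil; output expressed as percentage of vehicle group.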

Rattus norvegicus [26] = assay: Percent inhibition of caster oil induced diarrhea in rats at a dose of 3 mg/kg peroral administration after 2 hr; format: functional; conditions: route oral; in short: as §3
Rattus norvegicus [27] = assay: Cardiovascular activity in normotensive rats after oral administration of 30 mg/kg aof the compound after 1 hr; format: functional; in short: as §2

CC1CC[C@@H](C)N1CC(=O)N=C(N)N (some centres not stated)
inhibition (Rattus norvegicus [1]): inactive
inhibition (Rattus norvegicus [2]): inactive

CC1C=C[C@@H](C)N1CC(=O)N=C(N)N.Cl.Cl (stereo in doubt; 2)
Heart rate (Rattus norvegicus [3]): 373 beats min-1
Systolic blood pressure (Rattus norvegicus [3]): 137 mmHg
inhibition in vivo at 3 mg/kg (Rattus norvegicus [4]): 100%
inhibition in vivo at 30 mg/kg (Rattus norvegicus [5]; po): 99%
Heart rate (Rattus norvegicus [6]): 418 beats min-1
Systolic blood pressure (Rattus norvegicus [6]): 133 mmHg
Systolic blood pressure (Rattus norvegicus [7]): 133 mmHg
inhibition in vivo at 10 mg/kg (Rattus norvegicus [8]): 100%
Inhibition (Rattus norvegicus [9]; route oral): 86%
Heart rate (Rattus norvegicus [10]): 395 beats min-1
inhibition in vivo at 30 mg/kg (Rattus norvegicus [11]): 100%
inhibition in vivo at 1 mg/kg (Rattus norvegicus [12]): 92%
Heart rate (Rattus norvegicus [13]): 443 beats min-1
Systolic blood pressure (Rattus norvegicus [13]): 134 mmHg

CC1C=C[C@@H](C)N1CC(=O)N=C(N)N (stereo in doubt; 2)
inhibition (Rattus norvegicus [14]): Not siginificant
inhibition (Rattus norvegicus [15]): inactive

CC1C=C[C@@H](C)N1CC(=O)N=C(N)N.Cl.Cl (stereo in doubt; 10)
inhibition in vivo at 3 mg/kg (Rattus norvegicus [4]): 100%
Inhibition (Rattus norvegicus [9]; route oral): 52%

CC1C=C[C@@H](C)N1CC(=O)N=C(N)N (stereo in doubt; 10)
inhibition (Rattus norvegicus [16]): inactive
inhibition (Rattus norvegicus [17]): inactive
inhibition (Rattus norvegicus [18]): inactive

CC1C=C[C@@H](C)N1CC(=O)N=C(N)N.Cl.Cl (stereo in doubt; 11)
Inhibition (Rattus norvegicus [5]; route oral, 30 mg/kg): 100%
inhibition in vivo at 1 mg/kg (Rattus norvegicus [19]): 100%
inhibition in vivo at 1 mg/kg (Rattus norvegicus [20]): 46%
Inhibition (Rattus norvegicus [9]; route oral): 45%

CNC(=N)NC(=O)Nc1c(C)cccc1C [LIDAMIDINE]
Heart rate (Rattus norvegicus [3]): 241 beats min-1
Systolic blood pressure (Rattus norvegicus [3]): 132 mmHg
inhibition (Rattus norvegicus [21]): inactive
inhibition in vivo at 30 mg/kg (Rattus norvegicus [5]; po): 100%
Heart rate (Rattus norvegicus [6]): 261 beats min-1
Systolic blood pressure (Rattus norvegicus [6]): 126 mmHg
inhibition in vivo at 3 mg/kg (Rattus norvegicus [22]): 100%
Heart rate (Rattus norvegicus [7]): 263 beats min-1
Systolic blood pressure (Rattus norvegicus [7]): 123 mmHg
inhibition in vivo at 10 mg/kg (Rattus norvegicus [8]): 100%
inhibition (Rattus norvegicus [23]): inactive
inhibition in vivo at 10 mg/kg (Rattus norvegicus [9]; po): 68%
inhibition in vivo at 30 mg/kg (Rattus norvegicus [11]): 100%
inhibition (Rattus norvegicus [24]): inactive
Heart rate (Rattus norvegicus [13]): 298 beats min-1
Systolic blood pressure (Rattus norvegicus [13]): 131 mmHg

CN(C)C(=O)C(CCN1CCC(O)(c2ccc(Cl)cc2)CC1)(c1ccccc1)c1ccccc1 [LOPERAMIDE]
inhibition in vivo at 3 mg/kg (Rattus norvegicus [25]): 77%
inhibition in vivo at 3 mg/kg (Rattus norvegicus [26]): 96%
Heart rate (Rattus norvegicus [3]): 290 beats min-1
Systolic blood pressure (Rattus norvegicus [3]): 117 mmHg
inhibition in vivo at 30 mg/kg (Rattus norvegicus [5]; route oral): 97%
Heart rate (Rattus norvegicus [6]): 324 beats min-1
Systolic blood pressure (Rattus norvegicus [6]): 124 mmHg
Systolic blood pressure (Rattus norvegicus [27]): 119 mmHg
Heart rate (Rattus norvegicus [7]): 278 beats min-1
inhibition in vivo at 10 mg/kg (Rattus norvegicus [8]): 100%
inhibition in vivo at 10 mg/kg (Rattus norvegicus [9]; route oral): 99%
inhibition in vivo at 30 mg/kg (Rattus norvegicus [11]): 98%
Heart rate (Rattus norvegicus [13]): 360 beats min-1
Systolic blood pressure (Rattus norvegicus [13]): 125 mmHg
